NALP3 yeast inh = NALP3 inhibition in yeast; Yeast reconstituted NLRP3/ASC/caspase-1, beta-gal luminescence, 24 h; inhibition, % at 10 µM; 330,000 tested, 0.39% active;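 active = inhibition of 50% or more; inactive = inhibition below 50%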;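 note: plate controls were induced DMSO wells for no effect and uninduced yeast grown without galactose for full effect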
ALR H2O2 inh = human ALR oxidase inhibition via reduced H2O2; 290,000 tested, 3.8% active; P55789; purified ALR, DTT oxidation, H2O2 HRP-luminol luminescence; AID 485317; inhibition, % (concentration not given with the values);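 active = mean replicate inhibition above about 79%, with every replicate also reaching it, limit read from the data; inconclusive = only one of the two criteria met; inactive = mean below limit and not every replicate reaching it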
Target sequence (P55789 whole entry, looked up): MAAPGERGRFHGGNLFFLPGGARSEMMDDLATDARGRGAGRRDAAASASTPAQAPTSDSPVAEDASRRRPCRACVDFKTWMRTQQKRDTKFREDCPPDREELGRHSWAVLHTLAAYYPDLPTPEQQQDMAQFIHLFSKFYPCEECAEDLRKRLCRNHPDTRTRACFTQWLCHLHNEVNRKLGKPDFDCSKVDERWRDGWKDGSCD
NALP1 inh = inhibitors of NALP1 inflammasome in yeast; S. cerevisiae NALP1/ASC/caspase-1 growth, X-gal OD620, 72 h; inhibition, % at 10 µM; 280,000 tested, 0.61% active; AID 2071; in the data active = inhibition mostly above about 24%, no sharp cut-off; inactive = mostly below about 32%
ATG4B inhibitor = ATG4B (human) cysteine protease inhibition. ATG4B cleavage of LC3-PLA2, NBD-HPC fluorescence, 1 h. 340,000 tested, 0.51% active. inhibition, % at 8.33 µM; in the data active = inhibition above about 40%
Calb FLC = C. albicans growth modulation with fluconazole; growth inhibition, % (concentration not given with the values); 300,000 tested, 0.57% active; C. albicans CaCi-2 + fluconazole, Alamar Blue growth, 48 h;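 active = growth inhibition above about 58% in most replicates, limit read from the data, passing the limit was not always enough; inconclusive = exactly half the replicates above a set limit; inactive = most replicates below a set limit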;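 note: all wells also contain fluconazole at 8 µg/ml as a sub-toxic cotreatment; 0% = median of DMSO wells and 100% = median of geldanamycin control wells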
UCH37 DUB inh = inhibitors of human deubiquitinating enzyme UCH37. purified proteasome/UCH37, Ub-AMC cleavage fluorescence. inhibition, % (no concentration beside the values). 330,000 tested, 0.33% active. AID 588478;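 active = mean inhibition over replicate wells above about 20%, limit read from the data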;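 note: 0% = compound-free wells with enzyme and 100% = wells lacking proteasome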
Target sequence (Q9Y5K5 whole entry, looked up): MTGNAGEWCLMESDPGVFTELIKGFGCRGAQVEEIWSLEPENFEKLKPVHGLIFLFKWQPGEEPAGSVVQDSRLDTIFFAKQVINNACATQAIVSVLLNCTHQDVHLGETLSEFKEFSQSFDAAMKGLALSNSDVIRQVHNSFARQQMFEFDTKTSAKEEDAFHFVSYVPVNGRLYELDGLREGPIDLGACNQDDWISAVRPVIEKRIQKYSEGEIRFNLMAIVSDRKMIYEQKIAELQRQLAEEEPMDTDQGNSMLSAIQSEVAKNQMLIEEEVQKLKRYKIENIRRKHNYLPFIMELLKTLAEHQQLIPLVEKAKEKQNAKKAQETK
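Assay system: Proteasome-bound UCH37. Buffer or medium: pH 7.4 Tris-HCl (50 mM) with ovalbumin, ATP-MgCl2, DTT. Incubation: 30 min preincubation with enzyme, 25 min cleavage at room temperature. Measured by: fluorescence, ex 355 nm, em 460 nm. Read-out basis: percent inhibition. Control set: wells without proteasome as full block, compound-free enzyme plus substrate as uninhibited.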
* hit, by the source's call; ? = inconclusive; . = no result given; ! = not confirmed by another sample. Compounds with a hit are over-represented: about 4.8% of the library has one in this group of screens.

SMILES	NALP3 yeast inh	ALR H2O2 inh	NALP1 inh	ATG4B inhibitor	Calb FLC	UCH37 DUB inh
COc1cccc(/C=N/NC(=O)c2ccc3nc[nH]c3c2)c1	15	93*	-2	-10	-3	.
CC(CC(=O)Nc1cc(Cl)ccc1Cl)=NNC(N)=S	.	.	.	.	.	1
CC(=O)C1=C(c2ccccc2)NC(=S)NC1c1cc(Cl)c(OC(C)C)c(Cl)c1 (configuration not stated)	15	12	14	16	18	3
On1c(-c2ccccc2)nc2ccc(Cl)cc21	-12	.	3	-10	43	-2
N#CC(=NNc1ccccc1)C(=N)N1CCCCC1	.	.	.	.	.	14
O=C(O)c1[nH]c2ccccc2c1NS(=O)(=O)Cc1ccccc1	0	99*	9	3	-12	-22
NC(=O)CSc1nnc2sc3ccccc3n12	-1	-14	-1	-4	-11	24*
Cn1cnc([N+](=O)[O-])c1NC(C)(C)C	15	-8	31	2	2	9
O=[N+]([O-])c1cc(Cl)cc(C=NNC(=S)Nc2cc(S(=O)(=O)N3CCOCC3)ccc2Cl)c1O	.	.	.	.	.	23*
COc1ccc2[nH]c(C(=O)O)c(NS(=O)(=O)c3ccc(Cl)s3)c2c1	8	99*	15	2	1	7
COc1ccc(C(=O)c2cnc(N=CN(C)C)s2)cc1	.	.	.	.	.	-5
COc1cccc(OCC(O)CN2CCN(c3ccccc3)CC2)c1 (configuration not stated)	15	96*!	10	-4	-4	6
CCCCC(=O)N1CCN(c2nc3ccc(F)cc3s2)CC1	30	-3	19	5	5	5
O=C(CN1CCN(S(=O)(=O)c2ccc(Br)cc2)CC1)NN=Cc1ccco1	.	.	.	.	.	5
COc1cc(C)nc(Oc2ccc(C=NO)cc2)n1	.	.	.	.	.	1
Cc1c(NC(=O)c2cc3ccccc3o2)c(=O)n(-c2ccccc2)n1C	4	0	13	-2	-12	1
O=C(c1ccccc1Cl)N1CCN(Cc2ccc3c(c2)OCO3)CC1	8	0	11	-6	-124	1
CN(C)c1ccc(NS(=O)(=O)c2ccc(-c3csnn3)cc2)cc1	20	99*	43*	1	3	5
CCOC(=O)c1[nH]c(C)c(CCC(=O)OC)c1C	10	-16	32	-14	10	5
CCOc1ccc(N/N=C(/C#N)C(N)=O)cc1	0	98*	20	-3	-16	.
CC1=CC(=Nc2c(C)n(C)n(-c3ccccc3)c2=O)C=C(C)C1=O	14	99*	40	-3	-3	0
CCCCN1C2=NC(c3ccccc3)CN2c2ccccc21 (configuration not stated)	17	93*	.	5	4	6
COc1cc(C=NN2CCN(c3ccccc3)CC2)cc(OC)c1OC(C)=O	.	.	.	.	.	1
O=[N+]([O-])c1ccc(O)c(NC(=S)Nc2ccccc2)c1	-24	98*	0	-2	3	9
COCCNC(=S)NN=C(C)c1cccc(C(F)(F)F)c1	.	.	.	.	.	5
SMILES	NALP3 yeast inh	ALR H2O2 inh	NALP1 inh	ATG4B inhibitor	Calb FLC	UCH37 DUB inh
CC(=O)c1ccc(NC(=O)C2CCC(C)(C(=O)O)C2(C)C)cc1 (configuration not stated)	4	1	13	-11	-6	3
COc1cccc(C=NNc2ccc(S(=O)(=O)Nc3ccccc3C(=O)O)cc2[N+](=O)[O-])c1O	.	.	.	.	.	10
CCOC(=O)[C@H]1O[C@@H]1C(=O)N[C@@H](CC(C)C)C(=O)NCCC(C)C	-3	86*	-5	5	.	0
Cc1ccc(COc2cccc(C=NNC(=O)c3nnn(-c4nonc4N)c3C)c2)cc1	.	.	.	.	.	-7
Cc1ccc2nc(N(CCN(C)C)C(=O)/C=C/c3cccs3)sc2c1	37	.	56*	3	-17	-19
CN=C1S/C(=C\c2ccc(O)c(OC)c2)C(=O)N1C	21	75	.	-16	3	12
CC1(C)CCc2cc(CN3CCN(c4ccccn4)CC3)ccc2O1	8	1	21	2	-20	-1
CCN1CCN(CCCNC(=O)Cn2cc3c(n2)CCCC3)CC1	-2	-8	44*	-1	-13	3
Cc1nc(SC(C)C(=O)c2c(N)n(C)c(=O)n(C)c2=O)c2c(C)c(C)sc2n1 (configuration not stated)	17	91*	.	12	3	6
CC(C)(C)S(=O)(=O)C(C#N)=NNc1ccc(S(C)(=O)=O)cc1	.	.	.	.	.	20
Nc1ccc(N2CCN(c3ccc(F)cc3)CC2)cc1	16	99*	0	-5	103*	2
Cc1c(Cc2ccccc2)c(=O)oc2cc(OC(=O)c3ccccc3)ccc12	14	.	.	23	-5	-5
COc1ccc(NC2CCCN(C(=O)CN3CCOC3=O)C2)cc1OC (configuration not stated)	-6	100*	11	6	4	0
O=C(/C=C/c1ccccc1)N/C(=C/c1ccccc1)C(=O)Nc1ccc(C(=O)O)cc1	10	87*	20	4	-4	6
O=[N+]([O-])c1ccc(Nc2ccc(N3CCOCC3)cc2)c([N+](=O)[O-])c1	6	99*	-22	3	-5	8
COc1ccc(/C=N/Nc2nc3ccccc3[nH]2)cc1OC	8	99*	-11	-20	5	.
O=C(NCC(c1cccnc1)N1CCN(c2ccccc2)CC1)c1ccc2c(c1)OCO2 (configuration not stated)	-2	99*	2	-2	-26	1
Cc1ccc2oc(=O)c(/C=C(\O)CC(C)C)nc2c1	5	82*	32	-8	31	3
Oc1ccc(C=NNc2nncc(-c3ccccc3)n2)cc1	.	.	.	.	.	5
COc1ccc(CN(CCN(C)C)c2ccccn2)cc1	2	-2	18	-4	.	-5
COc1cc(C=NNC(=O)c2ccc(CSc3nc4ccccc4[nH]3)cc2)cc(OC)c1OC	.	.	.	.	.	-13
CCN(CC)S(=O)(=O)c1ccccc1C=NO	.	.	.	.	.	3
O=C(O)c1ccc(-c2ccco2)n1Cc1ccccc1	-8	99*	-4	11	-6	-1
CC(=NNC(=O)c1c(C)nc2ccccn12)c1cccc([N+](=O)[O-])c1	.	.	.	.	.	5
O=C(c1ccc2c(c1)OCO2)N1CCC2(CC1)Oc1ccc(Cl)cc1C(=O)C21CC(c2cccnc2)=NO1 (configuration not stated)	-2	.	.	-4	84*	0
SMILES	NALP3 yeast inh	ALR H2O2 inh	NALP1 inh	ATG4B inhibitor	Calb FLC	UCH37 DUB inh
CCN(CC)c1ccc(C2C(C(C)=O)C(=O)CC(C)(O)C2C(C)=O)cc1 (configuration not stated)	-11	99*	.	-8	-4	2
O=C(NNC(=S)NC(=O)c1ccccc1)c1cccc([N+](=O)[O-])c1	14	98*	-2	1	-11	10
CC(C)C(C(=O)O)N1C(=O)/C(=C/c2cccn2C)SC1=S (configuration not stated)	.	42	46	17	.	25*
CCN(CC)S(=O)(=O)c1ccc(N/N=C(\C)c2ccc(OC)cc2O)nc1	13	.	.	-13	91*	.
N#C/C(N=Nc1ccccc1O)=N\Nc1ccccc1O	28	99*	.	-3	0	0
CCCn1c(=O)c(C(=O)Nc2cccc(C)n2)c(O)c2ccccc21	24	-3	11	6	6	-20
COc1ccc(C=NNC(=O)c2ccncc2)cc1CSc1nc2ccccc2s1	.	.	.	.	.	2

High-throughput results as filed in PubChem.
